These results are taken from ChEMBL document CHEMBL3124940, “Design, synthesis and biological evaluation of D-ring opened galantamine analogs as multifunctional anti-Alzheimer agents” (Eur J Med Chem, 2014).

Broadly, the IC50 is the point on the concentration scale where inhibition reaches its midpoint. A lower IC50 goes with inhibition by little substance.

The target of experiment [1] is Amyloid-beta precursor protein (Homo sapiens) (UniProt P05067). Nature of the experiment: Inhibition of amyloid beta (1 to 42) aggregation (unknown origin) after 1 hr by thioflavin T fluorescence assay. In a few lines:
(§1)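 Aβ42 stock (200 µM in DMSO) centrifuged 12,000 rpm for 10 min; supernatant used. Compound (2 µL of 0.2–4.0 mM DMSO stock) and 2 µL Aβ42 stock added to 76 µL PBS pH 7.4, incubated 1 h at room temperature. 80 µL of 5 µM ThT in 50 mM glycine-NaOH pH 8.5 then added; fluorescence read at excitation 430 nm, emission 488 nm.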

Experiment [2] shares this target. Nature of the experiment: Inhibition of amyloid beta (1 to 42) aggregation (unknown origin) at 5 uM after 1 hr by thioflavin T fluorescence assay. In short, it runs like this: as §1
The target of experiment [3] is Cholinesterase (Equus caballus, UniProt P81908). Briefly: Inhibition of equine serum BChE using butyrylthiocholine iodide as substrate preincubated for 5 mins followed by substrate addition measured after 5 mins by Ellman's method. In a few lines: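 Ellman's method with equine serum BChE and butyrylthiocholine iodide; DTNB read-out at 412 nm, 25 °C. Phosphate buffer pH 8.0. At least five concentrations (normally 10^-4 to 10^-9 M), each in triplicate, to build the inhibition curve. Data are means of at least three determinations.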
Chain of Cholinesterase (P81908 whole entry): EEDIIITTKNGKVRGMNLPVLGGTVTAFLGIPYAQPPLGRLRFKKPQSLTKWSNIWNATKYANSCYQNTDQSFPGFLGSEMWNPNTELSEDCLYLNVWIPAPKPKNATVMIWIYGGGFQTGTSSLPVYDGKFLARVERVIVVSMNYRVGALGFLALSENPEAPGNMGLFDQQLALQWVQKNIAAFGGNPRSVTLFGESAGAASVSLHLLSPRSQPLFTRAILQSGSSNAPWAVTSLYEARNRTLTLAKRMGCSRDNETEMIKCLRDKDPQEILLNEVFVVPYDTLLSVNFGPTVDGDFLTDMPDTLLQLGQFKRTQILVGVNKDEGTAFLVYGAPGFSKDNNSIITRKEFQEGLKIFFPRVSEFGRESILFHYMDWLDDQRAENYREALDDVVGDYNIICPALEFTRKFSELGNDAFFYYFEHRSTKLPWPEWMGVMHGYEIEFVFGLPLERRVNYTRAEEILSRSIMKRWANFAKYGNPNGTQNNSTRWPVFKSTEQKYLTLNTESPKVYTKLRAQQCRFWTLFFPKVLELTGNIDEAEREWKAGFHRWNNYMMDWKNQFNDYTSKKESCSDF

A short description of experiment [4]: Selectivity ratio of IC50 for electric eel AChE to IC50 for equine serum BChE. In a few lines:
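AChE is electric eel Type VI-S with acetylthiocholine; BChE is equine serum with butyrylthiocholine. At least five concentrations, each in triplicate. Ratio = IC50(AChE)/IC50(BChE).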

The target of experiment [5] is Acetylcholinesterase (Electrophorus electricus, UniProt O42275). Nature of the experiment: Inhibition of electric eel AChE using acetylthiocholine iodide as substrate preincubated for 5 mins followed by substrate addition measured after 5 mins by Ellman's method. (In general: In Ellman's method for cholinesterases, released thiocholine reacts with DTNB.)
Chain of Acetylcholinesterase (O42275 whole entry): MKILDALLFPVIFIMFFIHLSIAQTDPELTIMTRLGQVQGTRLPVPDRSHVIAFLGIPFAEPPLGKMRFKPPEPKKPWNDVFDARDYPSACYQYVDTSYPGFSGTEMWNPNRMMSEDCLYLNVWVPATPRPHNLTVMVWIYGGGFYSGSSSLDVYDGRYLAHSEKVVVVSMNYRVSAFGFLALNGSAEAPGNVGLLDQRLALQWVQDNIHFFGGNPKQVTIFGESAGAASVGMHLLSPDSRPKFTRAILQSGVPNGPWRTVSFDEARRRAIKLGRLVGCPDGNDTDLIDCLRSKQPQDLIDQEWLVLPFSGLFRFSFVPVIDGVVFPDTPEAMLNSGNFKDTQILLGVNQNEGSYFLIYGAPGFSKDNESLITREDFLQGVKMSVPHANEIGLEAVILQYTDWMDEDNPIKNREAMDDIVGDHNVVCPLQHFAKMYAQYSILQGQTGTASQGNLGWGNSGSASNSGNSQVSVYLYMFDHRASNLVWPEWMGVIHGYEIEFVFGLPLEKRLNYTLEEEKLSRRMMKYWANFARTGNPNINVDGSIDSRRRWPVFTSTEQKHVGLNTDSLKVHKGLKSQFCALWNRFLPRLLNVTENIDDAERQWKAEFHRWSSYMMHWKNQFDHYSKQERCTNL

Calls of active or inactive are those of the source. The rule behind the calls is not given here.

Chain of Amyloid-beta precursor protein (Homo sapiens) (P05067 whole entry): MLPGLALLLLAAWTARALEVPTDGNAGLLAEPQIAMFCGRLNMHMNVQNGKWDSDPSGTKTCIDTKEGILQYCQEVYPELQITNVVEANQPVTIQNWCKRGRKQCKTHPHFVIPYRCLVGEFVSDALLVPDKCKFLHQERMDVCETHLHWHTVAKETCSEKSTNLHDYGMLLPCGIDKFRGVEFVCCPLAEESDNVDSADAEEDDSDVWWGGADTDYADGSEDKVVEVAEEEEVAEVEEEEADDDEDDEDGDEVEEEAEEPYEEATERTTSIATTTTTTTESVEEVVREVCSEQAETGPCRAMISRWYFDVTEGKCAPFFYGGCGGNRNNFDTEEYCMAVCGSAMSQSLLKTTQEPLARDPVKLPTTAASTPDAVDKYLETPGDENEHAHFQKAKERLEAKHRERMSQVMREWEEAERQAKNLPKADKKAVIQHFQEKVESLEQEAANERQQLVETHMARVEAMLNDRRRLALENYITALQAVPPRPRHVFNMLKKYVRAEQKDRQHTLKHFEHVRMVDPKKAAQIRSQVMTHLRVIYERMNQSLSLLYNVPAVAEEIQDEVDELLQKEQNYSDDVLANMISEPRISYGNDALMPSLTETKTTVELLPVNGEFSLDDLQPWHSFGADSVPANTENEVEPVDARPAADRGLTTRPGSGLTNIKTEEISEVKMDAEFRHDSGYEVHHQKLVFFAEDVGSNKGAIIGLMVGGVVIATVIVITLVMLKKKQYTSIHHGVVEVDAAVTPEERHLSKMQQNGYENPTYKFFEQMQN

`COc1cc(/C=C/C(=O)CC(=O)/C=C/c2ccc(O)c(OC)c2)ccc1O`: in experiment [1], the inhibition entry is “Dose-dependent effect”. The inhibition entry in experiment [2] was “inactive”.
With `CC(C)NCc1cccc2oc3cc(O)ccc3c12`, the values for the IC50 in experiment [3] and in experiment [5] were 18.4 µM and 22.6 µM, respectively. Moreover, in experiment [4], the Ratio IC50 was determined as 1.23.
